Assay results reported in ChEMBL document CHEMBL1933020, “A novel series of glucagon receptor antagonists with reduced molecular weight and lipophilicity” (Bioorg Med Chem Lett, 2012).
Converted amounts (≈) assume the structure as drawn.

Columns and labels:
Glucagon receptor [1] = biological target: T1, Glucagon receptor (Homo sapiens, UniProt P47871); assay: Displacement of [125I]Glucagon-Cex from human GCGR
Procedure, shortened: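 Displacement of [125I]glucagon-Cex from membranes containing the human glucagon receptor, run with 0.2% BSA. Values are geometric means of n ≥ 2 determinations.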

Glucagon receptor [2] = biological target: T1, Glucagon receptor; assay: Antagonist activity at human GCGR assessed as inhibition of glucagon-induced cAMP accumulation in cell-based assay; type: functional
Procedure, shortened: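 Cell line expressing the human glucagon receptor. Antagonism was measured as inhibition of glucagon-induced cAMP production. […] Values are geometric means of n ≥ 2 determinations.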

[3] = biological target: Glucagon-like peptide 1 receptor (Homo sapiens, UniProt P43220); assay: Displacement of [125I]GLP-1 from human GLP1R
Procedure, shortened: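 Displacement of [125I]GLP-1 from membranes expressing the human GLP-1 receptor.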

[4] = Kinetic solubility of the compound at pH 6.5; type: physicochemical; conditions: buffer, read-out: Kinetic_solubility
[5] = biological target: T2, Gastric inhibitory polypeptide receptor (Homo sapiens, UniProt P48546); assay: Displacement of [125I]GIP from human GIPR
T2 sequence (P48546 whole entry): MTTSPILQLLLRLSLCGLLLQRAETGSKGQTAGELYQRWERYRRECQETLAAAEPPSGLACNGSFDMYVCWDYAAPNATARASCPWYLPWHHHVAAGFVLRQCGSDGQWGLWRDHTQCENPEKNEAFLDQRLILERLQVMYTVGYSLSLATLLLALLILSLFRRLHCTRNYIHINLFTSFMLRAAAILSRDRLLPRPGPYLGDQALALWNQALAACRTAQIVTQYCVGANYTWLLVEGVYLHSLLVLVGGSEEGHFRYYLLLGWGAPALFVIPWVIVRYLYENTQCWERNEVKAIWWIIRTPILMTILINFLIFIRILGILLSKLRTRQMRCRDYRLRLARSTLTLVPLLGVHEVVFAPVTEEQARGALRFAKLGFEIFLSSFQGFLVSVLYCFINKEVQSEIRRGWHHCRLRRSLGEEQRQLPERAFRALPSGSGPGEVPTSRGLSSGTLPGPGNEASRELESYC

[6] = Permeability across low transporter-containing MDCK2 cells; type: ADME, cell-based, Canis lupus familiaris, MDCK-II; conditions: dog, MDCK; read-out: permeability
[7] = Lipophilicity, log D of the compound in octanol-phosphate buffer at pH 7.4; type: physicochemical; conditions: octanol/phosphate buffer, read-out: logD
Procedure, shortened: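 Shake-flask partition between octanol and buffer at pH 7.4.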

T1 sequence (P47871 whole entry): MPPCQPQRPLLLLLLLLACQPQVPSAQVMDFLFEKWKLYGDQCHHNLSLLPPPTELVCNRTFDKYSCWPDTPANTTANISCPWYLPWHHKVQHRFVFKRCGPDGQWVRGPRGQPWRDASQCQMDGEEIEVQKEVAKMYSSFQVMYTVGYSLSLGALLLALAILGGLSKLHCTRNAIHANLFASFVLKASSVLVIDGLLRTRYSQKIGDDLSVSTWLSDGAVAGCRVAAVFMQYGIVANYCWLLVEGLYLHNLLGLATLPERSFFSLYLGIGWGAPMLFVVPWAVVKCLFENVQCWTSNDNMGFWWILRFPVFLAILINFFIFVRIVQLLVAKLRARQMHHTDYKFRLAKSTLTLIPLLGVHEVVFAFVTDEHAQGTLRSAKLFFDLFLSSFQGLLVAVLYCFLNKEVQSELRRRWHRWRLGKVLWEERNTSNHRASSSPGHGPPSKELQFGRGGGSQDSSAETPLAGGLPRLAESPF
Glucagon-like peptide 1 receptor, sequence (P43220 whole entry): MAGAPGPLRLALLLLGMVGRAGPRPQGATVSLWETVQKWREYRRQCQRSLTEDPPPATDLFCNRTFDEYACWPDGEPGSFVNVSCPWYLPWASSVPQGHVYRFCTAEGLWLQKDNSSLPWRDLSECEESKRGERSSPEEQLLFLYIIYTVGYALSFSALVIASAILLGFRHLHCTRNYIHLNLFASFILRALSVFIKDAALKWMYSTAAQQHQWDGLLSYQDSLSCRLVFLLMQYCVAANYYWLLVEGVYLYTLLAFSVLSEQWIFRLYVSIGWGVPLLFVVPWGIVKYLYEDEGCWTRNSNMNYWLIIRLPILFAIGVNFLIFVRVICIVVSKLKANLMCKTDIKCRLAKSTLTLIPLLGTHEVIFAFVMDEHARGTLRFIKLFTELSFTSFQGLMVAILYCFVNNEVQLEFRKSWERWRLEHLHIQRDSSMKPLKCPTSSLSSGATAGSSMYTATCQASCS

Row | SMILES | Ki (Glucagon receptor [1]) [nM] | Kb (Glucagon receptor [2]) [nM] | also measured
1 | CCCc1c(C(C)C)cc(C(C)C)c(C(C)O)c1-c1ccc(F)cc1 (centres undefined) | 356 | 78 | 
2 | O=C(NC[C@@H](O)C(=O)O)c1ccc(CN(C(=O)Nc2cc(Cl)cc(Cl)c2)c2ccc(C3=CCCCC3)cc2)cc1 | 85 | 430 | 
3 | CCCC(Oc1cnn(-c2ccccc2C)c1)c1ccc(C(=O)NCCC(=O)O)cc1 (racemic) | 14700 | > 23600 | 
4 | CCCC(Oc1cnn(-c2cccc(C)c2)c1)c1ccc(C(=O)NCCC(=O)O)cc1 (racemic) | 1110 | > 20900 | 
5 | CCCC(Oc1cnn(-c2ccc(C)cc2)c1)c1ccc(C(=O)NCCC(=O)O)cc1 (racemic) | 968 | > 12900 | 
6 | CCCC(Oc1cnn(-c2cccc(CC)c2)c1)c1ccc(C(=O)NCCC(=O)O)cc1 (racemic) | 556 | 4530 | 
7 | CCCC(Oc1cnn(-c2ccc(CC)cc2)c1)c1ccc(C(=O)NCCC(=O)O)cc1 (racemic) | 214 | 3420 | 
8 | CCCC(Oc1cnn(-c2cccc(Cl)c2)c1)c1ccc(C(=O)NCCC(=O)O)cc1 (racemic) | 1090 | 16900 | 
9 | CCCC(Oc1cnn(-c2ccc(Cl)cc2)c1)c1ccc(C(=O)NCCC(=O)O)cc1 (racemic) | 600 | > 7520 | 
10 | CCCC(Oc1cnn(-c2cccc(OC)c2)c1)c1ccc(C(=O)NCCC(=O)O)cc1 (racemic) | 2160 | > 19100 | 
11 | CCCC(Oc1cnn(-c2ccc(OC)cc2)c1)c1ccc(C(=O)NCCC(=O)O)cc1 (racemic) | 1980 | > 21300 | 
12 | CCCC(Oc1cnn(-c2ccc(C(F)(F)F)cc2)c1)c1ccc(C(=O)NCCC(=O)O)cc1 (racemic) [listing 1 of 2 here] | 126 |  | 
13 | CCCC(Oc1cnn(-c2ccc(C(F)(F)F)cn2)c1)c1ccc(C(=O)NCCC(=O)O)cc1 (racemic) | 1190 | 16400 | 
14 | CCCC(Oc1cnn(-c2ccc(C(F)(F)F)nc2)c1)c1ccc(C(=O)NCCC(=O)O)cc1 (racemic) | 1450 | 21500 | 
15 | CCCC(Oc1cnn(-c2ccc(C(F)(F)F)cc2)c1)c1ccc(C(=O)NCCC(=O)O)cc1 (racemic) [listing 2 of 2 here] |  | 992 | 
16 | CCCC(Oc1cnn(-c2ccc(C(F)(F)F)cc2)c1)c1ccc(C(=O)NCCC(=O)O)cc1 (single isomer, unassigned; (+)) | 430 |  | Ki [3]: 21800 nM; solubility kinetic [4]: 53 µM (≈ 25.2 µg/mL); Ki [5]: 4080 nM; Papp [6]: 7.74 ×10⁻⁶ cm/s; logD [7]: 2.33
